Results as given in ChEMBL document CHEMBL1138356, “Design and synthesis of human immunodeficiency virus entry inhibitors: sulfonamide as an isostere for the alpha-ketoamide group” (J Med Chem, 2007).

Tests used:
[1] = system: Human immunodeficiency virus 1; test: Antiviral activity against HIV1 pseudovirus in U87 cells expressing CD4 and CCR5 after 72 hrs by M33 pseudotyped assay; type: functional, organism-based, U-87MG ATCC; details: Human immunodeficiency virus 1, U-87 MG
Method in brief: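 M33 pseudotyped viral attachment assay giving IC50 values. Specificity for HIV was judged by counter-screening against AMLV-pseudotyped virus at concentrations above 100× the M33 IC50.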

[2] = Cytotoxicity against human U87 cells expressing CD4 and CXCR4; type: cell-based, U-87MG ATCC

Compound	IC50 [1] [µM]	CC50 [2] [µM]
CC1CN(C(=O)c2ccccc2)CCN1S(=O)(=O)c1c[nH]c2c(-c3ncon3)nccc12 (racemic)	1.24	> 40
CC1CN(C(=O)c2ccccc2)CCN1S(=O)(=O)c1c[nH]c2c(-n3cccn3)nccc12 (racemic)	0.3	> 40
COc1ncc(OC)c2c(C(=O)C(=O)N3CCN(C(=O)c4ccccc4)C[C@H]3C)c[nH]c12	0.005	> 40
C[C@@H]1CN(C(=O)c2ccccc2)CCN1S(=O)(=O)c1c[nH]c2c(-n3ccnn3)nccc12	0.027	> 40
C[C@@H]1CN(C(=O)c2ccccc2)CCN1S(=O)(=O)c1c[nH]c2c(-n3cncn3)nccc12	0.15	> 40
C[C@@H]1CN(C(=O)c2ccccc2)CCN1C(=O)C(=O)c1c[nH]c2ncccc12	0.03	> 40
C[C@@H]1CN(C(=O)c2ccccc2)CCN1S(=O)(=O)c1c[nH]c2c(-n3ccnn3)ncc(F)c12	0.007	> 40
CC1CN(C(=O)c2ccc3occc3c2)CCN1S(=O)(=O)c1c[nH]c2ncccc12 (racemic)	10	> 40
CC1CN(C(=O)c2ccccc2)CCN1S(=O)(=O)c1c[nH]c2c(-c3cccnc3)nccc12 (racemic)	0.64	> 40
CC1CN(C(=O)c2cccs2)CCN1S(=O)(=O)c1c[nH]c2ncccc12 (racemic)	4.6	> 40
C[C@@H]1CN(S(=O)(=O)c2c[nH]c3ncccc23)CCN1C(=O)c1ccccc1	13	> 40
Cc1cn(-c2nccc3c(S(=O)(=O)N4CCN(C(=O)c5ccccc5)CC4C)c[nH]c23)nn1 (racemic)	0.86	> 40
CC1CN(C(=O)c2ccccc2)CCN1S(=O)(=O)c1c[nH]c2c(-c3ccnc(N)n3)nccc12 (racemic)	0.5	> 40
CC1CN(C(=O)c2ccccc2)CCN1S(=O)(=O)c1c[nH]c2c(Cl)nccc12 (racemic)	11	> 40
C[C@@H]1CN(C(=O)c2ccccc2)CCN1S(=O)(=O)c1c[nH]c2c(-n3ccnn3)ccc(F)c12	0.15	> 40
C[C@@H]1CN(C(=O)c2csc(N)n2)CCN1S(=O)(=O)c1c[nH]c2ncccc12	0.52	> 40
CC1CN(C(=O)c2cnc3ccccc3n2)CCN1S(=O)(=O)c1c[nH]c2ncccc12 (racemic)	5.4	> 40
C[C@@H]1CN(C(=O)c2ccccc2)CCN1S(=O)(=O)c1c[nH]c2c(-n3cc(CO)nn3)nccc12	0.25	> 40
C[C@@H]1CN(C(=O)c2ccccc2)CCN1S(=O)(=O)c1c[nH]c2c(-n3cncn3)ccc(F)c12	0.5	> 40
CC1CN(C(=O)c2ccccc2)CCN1S(=O)(=O)c1c[nH]c2c(-n3cncn3)ncc(F)c12 (racemic)	0.08	> 40
COc1cccc2[nH]cc(S(=O)(=O)N3CCN(C(=O)c4ccccc4)C[C@H]3C)c12	4.2	> 40
C[C@@H]1CN(C(=O)c2cnccn2)CCN1S(=O)(=O)c1c[nH]c2ncccc12	9.1	> 40
C[C@@H]1CN(C(=O)c2ccccc2)CCN1S(=O)(=O)c1c[nH]c2c(F)ccc(F)c12	0.37	> 40
C[C@@H]1CN(C(=O)c2ccccc2)CCN1S(=O)(=O)c1c[nH]c2ccccc12	0.43	> 40
CC1CN(C(=O)c2ccccc2)CCN1S(=O)(=O)c1c[nH]c2c(Cl)nc(Cl)cc12 (racemic)	> 40	> 40
C[C@@H]1CN(C(=O)c2ccccc2)CCN1S(=O)(=O)c1c[nH]c2c(-n3ccnc3)nccc12	0.08	> 40
Cc1ccc(C(=O)N2CCN(S(=O)(=O)c3c[nH]c4ncccc34)C(C)C2)cc1 (racemic)	12.4	> 40
C[C@@H]1CN(C(=O)c2ccccc2)CCN1S(=O)(=O)c1c[nH]c2c(-n3nccn3)ncc(F)c12	0.62	> 40
C[C@@H]1CN(C(=O)c2ccccc2)CCN1S(=O)(=O)c1c[nH]c2c(-n3ccnc3)ncc(F)c12	0.036	> 40
CC1CN(C(=O)c2ccc3[nH]ccc3c2)CCN1S(=O)(=O)c1c[nH]c2ncccc12 (racemic)	4.6	> 40

Now from value to compound, other results behind:

IC50 [1] [µM]	Compound	CC50 [2] [µM]
0.2	C[C@@H]1CN(C(=O)c2ccccc2)CCN1S(=O)(=O)c1c[nH]c2c(-n3nccn3)ccc(F)c12	> 40
> 20	COC(=O)[C@@H]1CN(C(=O)c2ccccc2)CCN1S(=O)(=O)c1c[nH]c2ncccc12	> 40
> 40	COc1cc2c(S(=O)(=O)N3CCN(C(=O)c4ccccc4)CC3C)c[nH]c2cn1 (racemic)	> 40
16	CC[C@@H]1CN(C(=O)c2ccccc2)CCN1S(=O)(=O)c1c[nH]c2ncccc12	> 40
0.86	C[C@@H]1CN(C(=O)c2ccccc2)CCN1S(=O)(=O)c1c[nH]c2ncccc12	> 40
0.52	O=C(C(=O)N1CCN(C(=O)c2ccccc2)CC1)c1c[nH]c2ncccc12	> 40
2.3	Cc1ccc(C(=O)N2CCN(S(=O)(=O)c3c[nH]c4ncccc34)[C@H](C)C2)s1	> 40
0.5	CC1CN(C(=O)c2ccccc2)CCN1S(=O)(=O)c1c[nH]c2c(-c3nccs3)nccc12 (racemic)	> 40
22	O=C(c1ccccc1)N1CCN(S(=O)(=O)c2c[nH]c3ncccc23)CC1	> 40
0.026	COc1ncc(OC)c2c(C(=O)C(=O)N3CCN(C(=O)c4ccccc4)CC3)c[nH]c12	> 40
8.4	C[C@@H]1CN(C(=O)c2cccc(Cl)c2)CCN1S(=O)(=O)c1c[nH]c2ncccc12	> 40
> 20	NC(=O)[C@H]1CN(C(=O)c2ccccc2)CCN1S(=O)(=O)c1c[nH]c2ncccc12	> 40
0.16	CC1CN(C(=O)c2ccccc2)CCN1S(=O)(=O)c1c[nH]c2c(-n3ccnc3)nccc12 (racemic)	> 40
10	C[C@@H]1CN(C(=O)c2ccccc2)CCN1S(=O)(=O)c1c[nH]c2c(C#N)cc(F)cc12	> 40
4.7	C[C@@H]1CN(C(=O)c2ccccc2)CCN1S(=O)(=O)c1c[nH]c2c(F)c(F)c(F)c(F)c12	> 40
> 20	C[C@@H]1CN(C(=O)c2ccccc2)CCN1S(=O)(=O)c1c[nH]c2ccc(C#N)cc12	> 40
> 20	C[C@H]1CN(S(=O)(=O)c2c[nH]c3ncccc23)CCN1C(=O)c1ccccc1	> 40
0.14	CC1CN(C(=O)c2ccccc2)CCN1S(=O)(=O)c1c[nH]c2c(-c3cc[nH]n3)nccc12 (racemic)	> 40

IC50 [1] [µM]	Compound	CC50 [2] [µM]
0.2	C[C@@H]1CN(C(=O)c2ccccc2)CCN1S(=O)(=O)c1c[nH]c2cccc(F)c12	> 40
> 20	CC1(C)CN(C(=O)c2ccccc2)CCN1S(=O)(=O)c1c[nH]c2ncccc12	> 40
0.24	Cc1ncn(-c2nccc3c(S(=O)(=O)N4CCN(C(=O)c5ccccc5)CC4C)c[nH]c23)n1 (racemic)	> 40
0.24	C[C@@H]1CN(C(=O)c2ccccc2)CCN1S(=O)(=O)c1c[nH]c2c(-n3cc(CF)nn3)nccc12	> 40
0.2	CC1CN(C(=O)c2ccccc2)CCN1S(=O)(=O)c1c[nH]c2c(-n3cncn3)nccc12 (racemic)	> 40
3.6	C[C@@H]1CN(C(=O)c2ccccc2)CCN1S(=O)(=O)c1c[nH]c2ccc(F)cc12	> 40
0.58	COCc1cn(-c2ncc(F)c3c(S(=O)(=O)N4CCN(C(=O)c5ccccc5)CC4C)c[nH]c23)nn1 (racemic)	> 40
> 20	C[C@H]1CN(C(=O)c2ccccc2)CCN1S(=O)(=O)c1c[nH]c2ncccc12	> 40
12.6	CC1CN(C(=O)c2ccc3scnc3c2)CCN1S(=O)(=O)c1c[nH]c2ncccc12 (racemic)	> 40
1.9	Cc1csc(C(=O)N2CCN(S(=O)(=O)c3c[nH]c4ncccc34)[C@H](C)C2)c1	> 40
3.3	C[C@@H]1CN(C(=O)c2ccccn2)CCN1S(=O)(=O)c1c[nH]c2ncccc12	> 40
3	C[C@@H]1CN(C(=O)c2cc3ccccc3o2)CCN1S(=O)(=O)c1c[nH]c2ncccc12	> 40
0.42	C[C@@H]1CN(C(=O)c2csc(Br)n2)CCN1S(=O)(=O)c1c[nH]c2ncccc12	> 40
9.2	COc1cc2c(S(=O)(=O)N3CCN(C(=O)c4ccccc4)C[C@H]3C)c[nH]c2cn1	> 40
2.4	C[C@@H]1CN(C(=O)c2ccn(C)n2)CCN1S(=O)(=O)c1c[nH]c2ncccc12	> 40
> 20	NC(=O)[C@@H]1CN(C(=O)c2ccccc2)CCN1S(=O)(=O)c1c[nH]c2ncccc12	> 40
1.1	CC1CN(C(=O)c2ccccc2)CCN1S(=O)(=O)c1c[nH]c2c(-n3cc(CN(C)C)nn3)nccc12 (racemic)	> 40
